Data reported in ChEMBL document CHEMBL1177751, “Antifungal and cytotoxic activity of withanolides from Acnistus arborescens” (J Nat Prod, 2010).

Tests used:
[1] = Cytotoxicity against imatinib and dasatinib-resistant mouse DA1-3b/M2 cells after 72 hrs by MTT assay; assay type: functional, cell-based
In short: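 Cells seeded at 10^4/well and exposed to compound or DMSO vehicle for 72 h. MTT added for the final 4 h, absorbance read at 490 nm; triplicate, camptothecin as positive control. K562R, DA1-3b/M2 and bone marrow cells (three healthy donors) grown in RPMI 1640 + 1% glutamine, 1% penicillin/streptomycin, 10% FCS. EML-C1 cultured per ATCC instructions.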

Pneumocystis carinii = assay: Antifungal activity against Pneumocystis carinii after 4 days by RAL-555 staining based microscopy; assay type: functional, organism-based; conditions: 96 h
In short: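 Pneumocystis carinii came from the lungs of athymic Lou nu/nu rats that were dexamethasone-immunosuppressed and infected. Broth microdilution in DMEM + 10% FCS, 1.0 × 10^6 organisms/mL, final drug 1.1 × 10^-5 to 212.3 µM diluted from DMSO stocks. Incubated 4 days at 37 °C, 5% CO2, with a drug-free control. Smears stained with RAL-555 and counted microscopically; triplicate. Hill (Emax sigmoid) model used.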

IC50 (Pneumocystis carinii) [µM] | SMILES | IC50 [1] [µM]
 | CC[C@@]1(O)C(=O)OCc2c1cc1n(c2=O)Cc2cc3ccccc3nc2-1 [CAMPTOTHECIN] | 0.03
0.084 | N=C(N)c1ccc(OCCCCCOc2ccc(C(=N)N)cc2)cc1 [PENTAMIDINE] | 
